# Results from ChEMBL document CHEMBL3593166, “Hybrid chemistry. Part 4: Discovery of etravirine-VRX-480773 hybrids as potent HIV-1 non-nucleoside reverse transcriptase inhibitors” (Bioorg Med Chem, 2015).
# Calls of active or inactive are those of the source. The calls are words filed in the database; no cut-off is given here.
# Columns and labels:
# [1] = system: Human immunodeficiency virus 1; assay: Antiviral activity against HIV1 3B infected in human MT4 cells assessed as inhibition of virus-induced cytopathicity incubated for 4 days by MTT method; format: functional, organism-based; details: Human immunodeficiency virus 1, 3B, MT4, 96 h
# Method in brief: (§1)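 Virus stocks titrated in MT-4 cells as CCID50. MT-4 cells at 1 × 10^5 cells/mL infected at MOI 0.02 (HIV-1 IIIB or HIV-2 ROD), then plated immediately over serial compound dilutions (DMSO stocks, 50 mM or higher). After 4 days at 37 °C, viable cells counted by MTT. EC50 from means of at least three separate experiments.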
# [2] = system: Human immunodeficiency virus 1; assay: Antiviral activity against HIV1 RES056 expressing reverse transcriptase K103N + Y181C mutant infected in human MT4 cells assessed as inhibition of virus-induced cytopathicity incubated for 4 days by MTT method; format: functional, organism-based; details: Human immunodeficiency virus 1, RES056, MT4, 96 h
# Method in brief: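 Serial compound dilutions in MT-4 cells (1 × 10^5 cells/mL) infected at MOI 0.02 with K103N+Y181C double-mutant HIV-1. Cells added to compound right after infection and incubated 4 days at 37 °C. Viable cells counted by MTT and EC50 derived. Cytotoxicity run in parallel on uninfected cells. Values are the mean of at least three experiments.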
# [3] = system: Human immunodeficiency virus 2; assay: Antiviral activity against HIV2 ROD infected in human MT4 cells assessed as inhibition of virus-induced cytopathicity incubated for 4 days by MTT method; format: functional, organism-based; details: Human immunodeficiency virus 2, ISOLATE ROD, MT4, 96 h; method in brief: as §1
# [4] = Cytotoxicity against human MT4 cells assessed as reduction in cell viability incubated for 4 days MTT method; format: cell-based
# Method in brief: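 Uninfected MT-4 cells at 1 × 10^5 cells/mL exposed to serial compound dilutions (DMSO stocks, 50 mM or higher) in parallel with the antiviral test. Viability read by MTT after 4 days at 37 °C. CC50 is the concentration lowering viability by 50%. Values are means of at least three experiments.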
# [5] = Selectivity index, ratio of CC50 for human MT4 cells to EC50 for HIV1 3B infected in human MT4 cells; format: toxicity, cell-based; details: HIV1 3B infected MT4 cells, read-out: Ratio CC50/EC50
# Method in brief: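 SI calculated as CC50 in uninfected MT-4 cells divided by EC50 against WT HIV-1 IIIB. Both come from the 4-day MTT assays at 37 °C; infection was at MOI 0.02 with cells at 1 × 10^5 cells/mL.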
# [6] = target: Human immunodeficiency virus type 1 reverse transcriptase (Human immunodeficiency virus 1, UniProt Q72547); assay: Inhibition of HIV1 recombinant wild type reverse transcriptase p66/p51 assessed as reduction in biotin deoxyuridine triphosphate (biotin-dUTP) incorporation using poly(rA)/oligo (dT)16 template and primer by spectrofluorometry
# [7] = system: Human immunodeficiency virus 1; assay: Antiviral activity against HIV1 3B infected in human MT4 cells […] at 100 fold antiviral EC50 level added 3 to 5 hrs post infection and measured 31 hrs post infection by p24 enzyme-linked immunosorbent assay; format: functional, organism-based
# Method in brief: (§2)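 MT-4 cells infected with WT HIV-1 at m.o.i. 0.5; after 1 h adsorption, seeded at 45,000 cells/well, 37°C. Compounds added at 0, 1, 2, 3, 4, 5, 6, 7, 8, 9, 24 or 25 h post-infection. Reference agents at fixed levels (ETV 0.19 µM); hybrids at 100-fold their MT-4/MTT EC50. Virus production measured by p24 ELISA at 31 h post-infection.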
# [8] = system: Human immunodeficiency virus 1; assay: Antiviral activity against HIV1 3B infected in human MT4 cells […] added 3 to 5 hrs post infection and measured 31 hrs post infection by p24 enzyme-linked immunosorbent assay; format: functional, organism-based
# Method in brief: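 MT-4 cells infected with WT HIV-1 at m.o.i. 0.5 and allowed 1 h adsorption, then seeded at 45,000 cells/well at 37 °C. Compound added at set times from 0 to 25 h post-infection. Virus production read by p24 ELISA at 31 h post-infection.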
# [9] = system: Human immunodeficiency virus 1; assay: Antiviral activity against HIV1 3B infected in human MT4 cells […] at 0.19 uM added 3 to 5 hrs post infection and measured 31 hrs post infection by p24 enzyme-linked immunosorbent assay; format: functional, organism-based; method in brief: as §2
Structure (SMILES),EC50 [1],EC50 [2],EC50 [3],CC50 at 96 h [4],selectivity ratio [5],IC50 [6],inhibition [7],inhibition [8],inhibition [9]
Cc1cc(C#N)cc(C)c1Oc1ccnc(SCC(=O)Nc2cccc(Cl)c2)n1,8 µM,> 294 µM,> 294 µM,> 294 µM,> 37,,,,
Cc1ccccc1NC(=O)CSc1nccc(Oc2c(C)cc(C#N)cc2C)n1,5.9 µM,> 309 µM,> 309 µM,> 309 µM,> 52,,,,
Cc1cc(C#N)cc(C)c1Oc1ccnc(SCC(=O)Nc2ccc(Cl)c(Cl)c2)n1,5.3 µM,> 89 µM,> 89 µM,89 µM,17,,,,
Cc1cc(C#N)cc(C)c1Oc1ccnc(SCC(=O)Nc2ccc(Cl)cc2Cl)n1,1.2 µM,> 272 µM,> 272 µM,> 272 µM,> 227,,,,
Cc1cc(C#N)cc(C)c1Oc1ccnc(SCC(=O)Nc2cc(Cl)cc(Cl)c2)n1,10.8 µM,> 41 µM,> 41 µM,≥ 41 µM,> 3.7,,,,
Cc1cc(C#N)cc(C)c1Oc1ccnc(SCC(=O)Nc2ccc(F)cc2)n1,8 µM,> 306 µM,> 306 µM,> 306 µM,> 38,,,,
Cc1cc(C#N)cc(C)c1Oc1ccnc(SCC(=O)Nc2ccc([N+](=O)[O-])cc2)n1,1.4 µM,> 287 µM,> 287 µM,> 287 µM,> 205,,,,
Cc1cc(C#N)cc(C)c1Oc1ccnc(SCC(=O)Nc2cccc([N+](=O)[O-])c2)n1,41 µM,> 287 µM,> 287 µM,> 287 µM,> 7,,,,
Cc1cc(C#N)cc(C)c1Oc1ccnc(SCC(=O)Nc2ccc(C#N)cc2F)n1,6 µM,> 288 µM,> 288 µM,> 288 µM,> 48,,,,
Cc1cc(C#N)cc(C)c1Oc1ccnc(SCC(=O)Nc2ccc(O)cc2)n1,8.3 µM,> 71 µM,> 71 µM,71 µM,9,,,,
NS(=O)(=O)c1ccc(NC(=O)CSc2nnc(Br)n2-c2ccc(C3CC3)c3ccccc23)c(Cl)c1,0.00014 µM,0.00023 µM,,5.82 µM,41600,,,,
Cc1cc(C#N)cc(C)c1Oc1ccnc(SCC(=O)Nc2ccccc2[N+](=O)[O-])n1,0.34 µM,> 287 µM,> 287 µM,> 287 µM,> 844,1.17 µM,Active,,
COc1ccc(NC(=O)CSc2nccc(Oc3c(C)cc(C#N)cc3C)n2)cc1,7.3 µM,> 69 µM,> 69 µM,≥ 69 µM,≥ 9,,,,
Cc1ccnc2c1NC(=O)c1cccnc1N2C1CC1,,,,,,,,Active,
Cc1cc(C#N)cc(C)c1Oc1ccnc(SCC(=O)Nc2ccc(Cl)cc2)n1,3.9 µM,> 294 µM,> 294 µM,> 294 µM,> 75,,,,
Cc1cc(C#N)cc(C)c1Oc1ccnc(SCC(=O)Nc2cccc(F)c2)n1,8.1 µM,> 306 µM,> 306 µM,> 306 µM,> 38,,,,
Cc1cc(S(N)(=O)=O)ccc1NC(=O)CSc1nccc(Oc2c(C)cc(C#N)cc2C)n1,0.81 µM,> 46 µM,> 46 µM,46 µM,57,2.77 µM,Active,,
Cc1cc(C#N)cc(C)c1Oc1ccnc(SCC(=O)Nc2ccccc2Cl)n1,0.24 µM,≥ 10.9 µM,> 294 µM,> 294 µM,> 1220,0.473 µM,Active,,
Cc1ccc(NC(=O)CSc2nccc(Oc3c(C)cc(C#N)cc3C)n2)cc1,5.1 µM,> 309 µM,> 309 µM,> 309 µM,> 61,,,,
Cc1cc(C#N)cc(C)c1Oc1nc(Nc2ccc(C#N)cc2)nc(N)c1Br [ETRAVIRINE],,,,> 4.6 µM,> 1120,,,,Active
CC(C)Nc1cccnc1N1CCN(C(=O)c2cc3cc(NS(C)(=O)=O)ccc3[nH]2)CC1 [DELAVIRDINE],,> 44 µM,,> 44 µM,> 67,,,,
Cc1cc(C#N)cc(C)c1Oc1ccnc(SCC(=O)Nc2ccc(Br)cc2)n1,1.4 µM,> 24 µM,> 24 µM,24 µM,17,,,,
Cc1cc(C#N)cc(C)c1Oc1ccnc(SCC(=O)Nc2ccc(S(N)(=O)=O)cc2)n1,7.9 µM,> 266 µM,> 266 µM,> 266 µM,> 34,,,,
Cc1cc(C#N)cc(C)c1Oc1ccnc(SCC(=O)Nc2ccc(C#N)cc2)n1,4.3 µM,> 301 µM,> 301 µM,> 301 µM,> 70,,,,
Cc1cc(C#N)cc(C)c1Oc1ccnc(SCC(=O)Nc2ccccc2)n1,> 320 µM,> 320 µM,> 320 µM,> 320 µM,,,,,
